Experimental data as given in ChEMBL document CHEMBL1153279, “Antioxidant and antiradical activities of resorcinarene tetranitroxides” (Bioorg Med Chem Lett, 2009).

What was measured:
[1] = Antiradical activity against 2,2'-azobis-amidinopropane-induced linoleic acid peroxidation assessed as ratio of total oxyradical scavenging capacity to Trolox C; assay type: physicochemical
How it was run: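 Linoleic acid (0.63 mM) was autoxidized by 1 mM ABAP in 0.05 M phosphate buffer (pH 7.4) with 0.02% Lubrol, in air at 37 °C. Conjugated-diene formation was followed at 234 nm. Inhibitor was added once autoxidation ran at constant rate. Efficiency is expressed relative to Trolox C, with stoichiometric factors taken from lag-time ratios and Trolox n set at 2.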

[2] = test system: Radical scavenging activity; assay: Antioxidant activity assessed as [drug]/[DPPH]causing 50% DPPH radical scavenging activity after 5 mins; assay type: functional
How it was run: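 DPPH reacted with scavenger at 25 °C in 1.5 mL EtOH plus 0.5 mL 0.2 M acetate buffer (pH 5.5). DPPH started at 50–100 µM and test scavengers at 0.5–25 µM. Percent DPPH scavenging was read after 5 min and plotted against the [scavenger]/[DPPH] ratio. ECR50 is the ratio giving 50% scavenging.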

Structure (SMILES) | Ratio [1] | Activity [2]
Oc1cccc(O)c1 [RESORCINOL] | 1.7 | 0.29
CC1(C)CC(O)CC(C)(C)N1[O] [TEMPOL] | 0.4 | 64
